In ChEMBL document CHEMBL1126707, “Tetrapeptide tachykinin antagonists: synthesis and modulation of the physicochemical and pharmacological properties of a new series of partially cyclic analogs” (J Med Chem, 1993):
≈ marks a conversion by molar mass, not a printed value.

How the values were obtained:
[1] = tested on: Mus musculus; assay: Tested for antinociceptive activity in hot plate test at 60 min after 40 mg/kg oral administration in mouse; insoluble; assay type: functional, organism-based; set-up: dose 40 mg/kg; conditions: at 40 mg/kg
Outline: (§1)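 Male CD1 mice (25-30 g) on a 55 ± 0.2 °C plate; forepaw-licking latency measured 60 min after oral 40 mg/kg given in water (soluble) or 0.2% hydroxypropylcellulose (insoluble); % increase of reaction time versus vehicle controls; groups of 12 animals; Dunnett t-test.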

[2] = target: T1, Substance-K receptor (Homo sapiens, UniProt P21452); assay: Tested for binding affinity against human NK-2 receptor transfected on CHO cells using [125I]-His] NKA as radioligand; assay type: cell-based
T1 sequence (P21452 whole entry): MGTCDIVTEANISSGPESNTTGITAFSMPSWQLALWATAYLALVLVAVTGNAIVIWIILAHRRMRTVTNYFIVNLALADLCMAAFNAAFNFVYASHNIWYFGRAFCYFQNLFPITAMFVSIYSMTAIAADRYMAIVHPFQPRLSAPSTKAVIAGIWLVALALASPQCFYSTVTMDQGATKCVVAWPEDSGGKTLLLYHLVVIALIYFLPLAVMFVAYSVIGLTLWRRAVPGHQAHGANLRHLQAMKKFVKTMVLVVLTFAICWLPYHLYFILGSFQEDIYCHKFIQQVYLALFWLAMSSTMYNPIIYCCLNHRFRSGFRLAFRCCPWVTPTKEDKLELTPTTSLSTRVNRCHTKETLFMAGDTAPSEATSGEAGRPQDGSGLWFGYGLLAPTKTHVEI

[3] = target: T2, Substance-K receptor (Oryctolagus cuniculus, UniProt P79218); assay: Tested for antagonist activity against NK-2 receptor in rabbit pulmonary artery by using Neurokinin A as agonist; assay type: functional; conditions: read-out: pA2 (converted)
T2 sequence (P79218 whole entry): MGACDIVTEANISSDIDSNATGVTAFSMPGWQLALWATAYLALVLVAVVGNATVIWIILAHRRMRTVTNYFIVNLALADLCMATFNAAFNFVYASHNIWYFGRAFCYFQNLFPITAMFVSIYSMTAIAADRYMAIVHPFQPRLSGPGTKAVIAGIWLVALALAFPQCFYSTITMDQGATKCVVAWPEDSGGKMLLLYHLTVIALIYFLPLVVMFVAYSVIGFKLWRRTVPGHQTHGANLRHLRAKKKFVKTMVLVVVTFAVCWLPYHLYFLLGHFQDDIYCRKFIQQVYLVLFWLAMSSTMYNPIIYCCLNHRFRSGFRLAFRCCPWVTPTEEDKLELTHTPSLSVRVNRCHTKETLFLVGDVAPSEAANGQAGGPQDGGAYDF
Outline: (§2)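 Isolated-organ contractile bioassays: SP on rabbit vena cava (NK-1), neurokinin A on rabbit pulmonary artery (NK-2), neurokinin B on rat portal vein (NK-3); antagonist apparent affinity expressed as pA2 by Schild plot.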

[4] = target: T3, Neuromedin-K receptor (Rattus norvegicus, UniProt P16177); assay: Tested for antagonist activity against NK-3 receptor in rat portal vein by using Neurokinin B as agonist; assay type: functional; conditions: read-out: pA2 (converted); outline: as §2
T3 sequence (P16177 whole entry): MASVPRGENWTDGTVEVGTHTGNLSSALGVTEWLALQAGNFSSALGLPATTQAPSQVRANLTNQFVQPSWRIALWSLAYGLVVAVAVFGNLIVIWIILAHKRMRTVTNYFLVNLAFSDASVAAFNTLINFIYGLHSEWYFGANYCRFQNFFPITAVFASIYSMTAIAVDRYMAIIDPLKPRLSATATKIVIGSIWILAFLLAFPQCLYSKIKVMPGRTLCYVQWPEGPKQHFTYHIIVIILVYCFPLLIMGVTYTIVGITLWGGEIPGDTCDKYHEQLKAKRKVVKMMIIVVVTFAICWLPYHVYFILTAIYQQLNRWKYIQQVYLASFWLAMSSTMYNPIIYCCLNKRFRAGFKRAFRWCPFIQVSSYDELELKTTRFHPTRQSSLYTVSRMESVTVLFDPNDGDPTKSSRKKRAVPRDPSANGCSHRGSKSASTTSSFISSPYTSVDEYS

[5] = tested on: Mus musculus; assay: Tested for antinociceptive activity in hot plate test at 10 min after 0.5 mg/kg intravenous administration in mouse; insoluble; assay type: functional, organism-based; set-up: dose 0.5 mg/kg; conditions: at 0.5 mg/kg
[6] = target: T4, Substance-P receptor (Homo sapiens, UniProt P25103); assay: Tested for binding affinity against human NK-1 receptor transfected on CHO cells using [125I]-Tyr] SP as radioligand; assay type: cell-based
T4 sequence (P25103 whole entry): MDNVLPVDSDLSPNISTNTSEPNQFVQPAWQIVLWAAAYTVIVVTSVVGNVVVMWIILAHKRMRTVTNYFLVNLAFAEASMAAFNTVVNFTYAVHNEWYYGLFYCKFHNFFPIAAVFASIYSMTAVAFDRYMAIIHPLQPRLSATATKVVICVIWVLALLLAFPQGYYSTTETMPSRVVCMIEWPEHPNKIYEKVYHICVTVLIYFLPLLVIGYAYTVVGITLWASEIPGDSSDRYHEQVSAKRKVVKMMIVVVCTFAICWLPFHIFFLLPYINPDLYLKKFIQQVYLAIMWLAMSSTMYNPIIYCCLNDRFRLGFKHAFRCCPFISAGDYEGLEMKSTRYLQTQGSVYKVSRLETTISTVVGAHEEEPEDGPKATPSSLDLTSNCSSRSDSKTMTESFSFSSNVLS

[7] = target: T5, Substance-P receptor (Rattus norvegicus, UniProt P14600); assay: Tested for the binding affinity against rat neurokinin-1 (NK-1) receptor transfected on CHO cells using [125I]-Tyr] SP as radioligand; assay type: cell-based
T5 sequence (P14600 whole entry): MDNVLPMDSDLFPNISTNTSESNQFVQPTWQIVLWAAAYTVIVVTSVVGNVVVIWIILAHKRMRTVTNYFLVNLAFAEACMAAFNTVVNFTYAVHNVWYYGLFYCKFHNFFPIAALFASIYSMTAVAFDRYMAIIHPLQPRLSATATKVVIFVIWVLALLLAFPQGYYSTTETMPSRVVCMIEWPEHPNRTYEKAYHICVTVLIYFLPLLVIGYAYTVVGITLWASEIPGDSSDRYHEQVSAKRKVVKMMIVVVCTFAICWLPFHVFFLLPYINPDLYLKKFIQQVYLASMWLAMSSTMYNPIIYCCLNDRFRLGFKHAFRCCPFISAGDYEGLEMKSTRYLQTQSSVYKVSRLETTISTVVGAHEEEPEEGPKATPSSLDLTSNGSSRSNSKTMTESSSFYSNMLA

[8] = target: T6, Substance-K receptor (Rattus norvegicus, UniProt P16610); assay: Tested for the binding affinity against rat neurokinin-2 (NK-2) receptor transfected on CHO cells using [125I]-His] NKA as radioligand; assay type: cell-based
T6 sequence (P16610 whole entry): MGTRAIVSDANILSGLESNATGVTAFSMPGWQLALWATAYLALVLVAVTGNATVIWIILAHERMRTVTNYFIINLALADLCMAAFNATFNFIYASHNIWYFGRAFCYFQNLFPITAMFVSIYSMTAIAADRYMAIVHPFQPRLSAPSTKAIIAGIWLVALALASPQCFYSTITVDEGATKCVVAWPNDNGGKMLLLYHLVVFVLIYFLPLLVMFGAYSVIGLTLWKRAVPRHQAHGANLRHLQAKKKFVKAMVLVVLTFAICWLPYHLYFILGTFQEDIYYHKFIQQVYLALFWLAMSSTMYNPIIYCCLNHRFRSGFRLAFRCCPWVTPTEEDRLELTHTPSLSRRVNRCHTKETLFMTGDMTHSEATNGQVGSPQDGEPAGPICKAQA

[9] = species: Rattus norvegicus; assay: (§3) Binding affinity by displacement of tritiated substance P from its binding sites on membrane preparations from rat brain
[10] = species: Mus musculus; assay: (§4) Binding affinity by displacement of tritiated substance P from its binding sites on membrane preparations from mouse brain
[11] = target: Substance-P receptor (Oryctolagus cuniculus); assay: Tested for antagonist activity against NK1 receptor in rabbit vena cava by using substance P (SP) as agonist; conditions: read-out: pA2 (converted)
[12] = as §4; assay type: tissue-based
[13] = as §3; assay type: tissue-based
[14] = Solubility was evaluated; assay type: physicochemical
[15] = target: T6, Substance-K receptor; assay: Tested for binding affinity against rat NK-2 receptor transfected on CHO cells using [125I]-His] NKA as radioligand; assay type: cell-based
[16] = tested on: Mus musculus; assay: Tested for antinociceptive activity against mouse hotplate test for 10 min after intravenous injection at 0.5 […] (P*<0.05); assay type: functional
[17] = tested on: Mus musculus; assay: Tested for antinociceptive activity against mouse hotplate test for 60 min after oral administration of 40 mg/kg (P*<0.05); assay type: functional; outline: as §1
[18] = species: Rattus norvegicus; assay: Tested for its ability to promote degranulation of rat peritoneal mast cells at 0.1 mM or lower; No degranulation; assay type: functional, cell-based
Outline: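 Peritoneal mast cells lavaged from male Sprague-Dawley rats (350-400 g), buffer pH 6.8, 2 × 10^4 cells/mL, preincubated 10 min at 37 °C, then exposed to compound (10^-7 to 10^-4 M, in water or DMSO) 10 min at 37 °C; iced, centrifuged; histamine in supernatant and pellet measured fluorimetrically with o-phthalaldehyde, as % of total.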

[19] = target: T1, Substance-K receptor; assay: Tested for binding affinity against human NK-2 receptor
[20] = target: T6, Substance-K receptor; assay: Tested for binding affinity against rat NK-2 receptor
[21] = target: T4, Substance-P receptor; assay: Tested for binding affinity against human NK-1 receptor
[22] = target: T5, Substance-P receptor; assay: Tested for binding affinity against rat NK-1 receptor
[23] = target: Substance-P receptor (Oryctolagus cuniculus); assay: Tested for antagonist activity against NK1 receptor in rabbit vena cava by using substance P (SP) as agonist; conditions: read-out: pA2 (converted); remark: listed apart in the source
[24] = tested on: Mus musculus; assay: Tested for antinociceptive activity against mouse hotplate test for 10 min after intravenous injection at 0.5 […] (P*<0.01); assay type: functional

Row | IC50 [2] [nM] | Kb [3] [µM] | Kb [4] [nM] | solubility [14] [µg/mL] | Kb [23] [nM] | Structure (SMILES) | Increase [17] [%] | further results
1 | 99 | 3.98 | 1580 |  |  | CC(=O)N[C@H](C(=O)N[C@H](Cc1cn(C=O)c2ccccc12)C(=O)N[C@@H](Cc1ccccc1)C(=O)N(C)Cc1ccccc1)C(C)O (some centres not stated) |  | Increase [1]: Insoluble; Increase [5]: Insoluble; IC50 [6]: 6 nM; IC50 [7]: 3.4 µM; IC50 [8]: 824 nM; Ki [9]: 320 nM; Ki [10]: 320 nM; Kb [11]: 79.4 nM
2 |  | 15.8 | 12600 | 45000 (≈ 57000 µM) | 126 | CN(Cc1ccccc1)C(=O)[C@H](Cc1ccccc1)NC(=O)[C@@H](Cc1cn(C(=O)CCC(=O)O)c2ccccc12)NC(=O)C[C@@H]1NC(=O)[C@@H]2C3CCC(CC3)N2C1=O | 53 | IC50 [19]: 129 nM; IC50 [20]: 388 nM; Increase [16]: 42%; IC50 [21]: 85 nM; IC50 [22]: 14.5 µM
3 |  | 0.126 | 100 | < 10 | 50.1 | CC(=O)n1cc(C[C@@H](NC(=O)C[C@@H]2NC(=O)[C@@H]3C4CCC(CC4)N3C2=O)C(=O)N[C@@H](Cc2ccccc2)C(=O)N(C)Cc2ccccc2)c2ccccc21 |  | 

The next lines start with the compound.

Row | Structure (SMILES) | IC50 [2] [nM] | Kb [3] [µM] | Kb [4] [nM] | solubility [14] [µg/mL] | Kb [23] [nM] | Increase [17] [%] | further results
4 | CSCC[C@@H](NC(=O)[C@H](CC(C)C)NC(=O)CNC(=O)[C@H](Cc1ccccc1)NC(=O)[C@H](Cc1ccccc1)NC(=O)[C@H](CCC(N)=O)NC(=O)[C@H](CCC(N)=O)NC(=O)[C@@H]1CCCN1)C(N)=O |  |  |  |  |  |  | Ki [12]: 750 nM; Ki [13]: 750 nM
5 | CN(Cc1ccccc1)C(=O)[C@H](Cc1ccccc1)NC(=O)[C@@H](Cc1cn(C=O)c2ccccc12)NC(=O)C[C@@H]1NC(=O)[C@@H]2C3CCC(CC3)N2C1=O | 17 | 12.6 | 12600 | < 10 |  | 33 | IC50 [15]: 142 nM; Increase [16]: 51%; IC50 [18]: Not Active
6 | CN(Cc1ccccc1)C(=O)[C@H](Cc1ccccc1)NC(=O)[C@@H](Cc1c[nH]c2ccccc12)NC(=O)C[C@@H]1NC(=O)[C@@H]2C3CCC(CC3)N2C1=O | 65 | 2 | 1580 | < 10 |  | 74 | IC50 [15]: 65 nM; Increase [24]: 66%; IC50 [18]: Not Active
7 | CN(Cc1ccccc1)C(=O)[C@H](Cc1ccccc1)NC(=O)[C@@H](Cc1cn(C(=O)OC(C)(C)C)c2ccccc12)NC(=O)C[C@@H]1NC(=O)[C@@H]2C3CCC(CC3)N2C1=O |  | 12.6 | 1260 | < 10 | 126 |  | 
